Source: PubChem (The Scripps Research Institute Molecular Screening Center)
M1 antag: human M1 muscarinic receptor antagonists, primary screen, CHO-K1 cells, Fluo-8 calcium fluorescence, 1536-well; Muscarinic acetylcholine receptor M1 (Homo sapiens), P11229; CHO-K1 hM1, ACh EC80 antagonist; inhibition, % at 3 µM; 360,000 tested, 1.3% active; AID 588852, 2011;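 active = percent inhibition above its own plate's cutoff, namely the mean of that plate's compound wells plus 3 SD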;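 also: peak over basal fluorescence ratio during 140 s after agonist addition; 0% = ACh EC80 plus DMSO and 100% = DMSO alone without agonist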
Target sequence (P11229 whole entry, looked up): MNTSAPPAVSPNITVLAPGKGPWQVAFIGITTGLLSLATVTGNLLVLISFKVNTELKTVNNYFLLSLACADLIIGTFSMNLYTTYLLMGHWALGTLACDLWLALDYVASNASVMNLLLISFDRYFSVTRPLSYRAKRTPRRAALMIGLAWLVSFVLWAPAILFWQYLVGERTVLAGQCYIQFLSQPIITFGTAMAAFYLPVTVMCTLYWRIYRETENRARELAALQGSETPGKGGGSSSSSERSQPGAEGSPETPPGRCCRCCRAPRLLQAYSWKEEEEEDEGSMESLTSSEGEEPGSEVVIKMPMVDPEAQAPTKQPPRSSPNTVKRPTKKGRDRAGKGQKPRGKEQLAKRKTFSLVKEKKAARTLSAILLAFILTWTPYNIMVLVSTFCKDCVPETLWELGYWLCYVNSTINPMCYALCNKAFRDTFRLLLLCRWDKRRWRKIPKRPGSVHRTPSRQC
M1 ag: human M1 muscarinic receptor agonists, primary screen, Fluo-8 calcium fluorescence, CHO-K1 cells, HTS. Muscarinic acetylcholine receptor M1 (Homo sapiens), P11229. CHO-K1 hM1, agonist mode; 0% DMSO, 100% acetylcholine EC100. activation, % at 3 µM. 360,000 tested, 0.33% active. AID 588814, 2011;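 active = activation above the run's mean compound activation plus 3 SD, cut at about 16% in these data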;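 also: peak over basal fluorescence ratio within a 140 s kinetic read after compound addition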
TAAR1 antagonist: human TAAR1 antagonists, primary screen, Fluo-8 calcium fluorescence, CHO RD-HGA16 cells; antagonist; inhibition, % at 3 µM; AID 624466, 2012; 360,000 tested, 1.5% active; Trace amine-associated receptor 1 (Homo sapiens), Q96RJ0;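 active = inhibition above a per-plate cutoff, the mean inhibition of test compounds on that plate plus 3 SD, cut at about 49% in these data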;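 also: 0% = DMSO plus EC80 beta-PEA response and 100% = DMSO alone without agonist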
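Assay system: RD-HGA16 CHO cells with stable hTAAR1 and Gα16 / Reagent: EC80 β-phenethylamine stimulus / Doses: 3 µM, single point / Timing: dye loading 75 min at 37 °C, then 30 min room temperature / Measured by: Fluo-8 intracellular calcium dye fluorescence, real-time kinetic reads / Controls: vehicle wells and EC80 agonist wells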
TAAR1 ag: human TAAR1 agonists, primary screen, Fluo-8 calcium fluorescence, CHO RD-HGA16 cells; Trace amine-associated receptor 1 (Homo sapiens), Q96RJ0; vehicle wells 0%, saturating PEA agonist 100%; activation, % at 3 µM; 360,000 tested, 0.99% active; AID 624467, 2012;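 active = activation above the mean activation of all test compounds in the run plus 3 SD, cut at about 38% in these data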
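Test system: RD-HGA16 (CHO) cells co-expressing Gα16 and hTAAR1 | Doses: Single dose, 3 µM | Schedule: 17-24 h seeding, 75 min 37 °C dye, 30 min RT | Evaluation: % activation from peak over basal fluorescence ratio, DMSO-to-PEA scaled | Technique: Kinetic Fluo-8 calcium fluorescence | Benchmarks: Low control DMSO, high control PEA (EC100)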
M1 PAM: human M1 muscarinic receptor positive allosteric modulators, primary screen, CHO-K1 cells, Fluo-8 calcium fluorescence, 1536-well | Muscarinic acetylcholine receptor M1 (Homo sapiens), P11229 | CHO-K1 hM1, ACh EC20; 0% = ACh EC20, 100% = maximal ACh | activation, % at 3 µM | AID 588819, 2011 | 360,000 tested, 0.088% active; in the data active = activation above about 19%, passing the limit was not always enough
* = called active by the depositor; · = no result shown; ! = not active in a repeat. Shown are actives, neighbours in structure and some others; about 3.4% of the full set was active somewhere.

SMILES	M1 antag	M1 ag	TAAR1 antagonist	TAAR1 ag	M1 PAM
COc1cc(CCC(C)=O)ccc1OC(=O)c1c(-c2c(F)cccc2Cl)noc1C	·	·	31.9	0.8	·
CS(=O)(=O)c1ccc2nc(NC(=O)Nc3cccc(Cl)c3)sc2c1	32.6*	6.3	24.3	19.7	-14.5
Cc1ccc2c(c1)nnn2C1CCN(S(=O)(=O)c2cccc(S(=O)(=O)N(C)C)c2)CC1	36.7*	2.8	56.2*	19.2	-12.1
CC(C)CNc1nc(SCC(=O)Nc2ccccc2)nc(N2CCOCC2)n1	-20.9	-5.8	-3.6	-2.8	9.6
COc1ccc(C(=O)NCC2CCN(C(=O)C(=O)c3cc4ccccc4o3)CC2)c(OC)c1	·	·	-25.5	-0.8	·
C[C@H]1NC(=O)[C@@]2(C)[C@H](c3ccccc3)[C@H]3COc4ccccc4[C@@H]3N2C1=O	-12.5	-0.7	3.9	6.1	6.7
CCC1CCCCN1CCCNC(=O)Cn1ncc2c(C)n(Cc3ccccc3Cl)c(C)c2c1=O (stereo unspecified)	44.4*	-14.2	0.4	-0.6	-30.2
Cc1ccc(C2C(/C=C3/SC(=S)NC3=O)=C(c3cccs3)Oc3ccccc32)cc1 (stereo unspecified)	5.5	-3.0	55.9*	0.9	-3.4
Oc1cccc(Nc2nc(NCC3CCCO3)c3ccccc3n2)c1 (stereo unspecified)	10.9	-1.7	·	·	-3.4
COc1cc(C(=O)N2CCC2(C)C(=O)O)cc(OC)c1OC (stereo unspecified)	-11.4	1.1	-6.4	4.5	10.7
c1ccc(C[C@H]2CN=C(Nc3ccccc3)N2CC2CCCCC2)cc1	-9.0	-8.1	1.3	41.2*	11.2
CC(C)(C)c1ccc(S(=O)(=O)N2CCSC2)cc1	39.1*	-14.8	16.9	8.5	-26.3
Oc1[nH]c2ccccc2c1/C=N/N1CCCCC1	22.0	31.9*	-6.3	-0.3	-12.5
C[C@H](CO)N1C[C@H](C)[C@H](CN(C)C(=O)NC2CCCCC2)OCc2cnnn2CCCC1=O	·	·	-25.4	5.3	·
CCCCNC(=O)c1nc(C2CCN(S(=O)(=O)c3c(OC)cccc3OC)CC2)oc1-c1ccccc1	·	·	2.6	1.6	·
CCCNS(=O)(=O)c1ccc(CCC(=O)Nc2cc(Cl)ccc2Oc2ccccc2)cc1	29.8	-0.3	68.6*	9.3	-7.3
CCOc1ccc(S(=O)(=O)N2CCCCC2)cc1NC(=O)CN1C(=O)NC(CC)(c2ccccc2)C1=O (stereo unspecified)	-10.9	-1.6	17.1	2.4	5.5
CCOC(=O)C1CCCN(C(=O)C2CCCN(S(C)(=O)=O)C2)C1 (stereo unspecified)	-20.3	1.4	-22.4	-1.2	9.2
Cc1ccccc1OCCn1ccnc1	-3.2	-2.4	2.5	1.4	3.5
C=CCN1CCc2c(cc(O)c(O)c2Cl)C(c2ccccc2)C1 (stereo unspecified)	-3.9	-8.0	-23.6	-1.6	-7.0
CCCC(C)C(=O)Nc1ccc(S(=O)(=O)N2CCCC2)cc1 (stereo unspecified)	-6.9	-6.5	1.3	5.4	4.9
CC1(C(=O)NCc2ccccc2)CSCC(=O)N1Cc1cccs1 (stereo unspecified)	·	·	-29.5	5.5	·
CN(C)CCCN(Cc1ccccc1)C(=S)Nc1ccc(OC(F)F)cc1	55.0*	-8.0	-9.9	4.8	-25.8
CS(=O)(=O)Nc1cccc(C2=NN(C(=O)c3ccccc3)C(c3cccs3)C2)c1 (stereo unspecified)	3.8	-1.4	26.7	13.3	3.6
CN(C)Cc1c(C(C)(C)O)[nH]c2cc(F)ccc12	·	·	1.3	0.4	·
SMILES	M1 antag	M1 ag	TAAR1 antagonist	TAAR1 ag	M1 PAM
CC(=NCc1ccccc1)C1=C(O)COC1=O	-23.2	0.6	-2.1	0.5	11.8
Cc1[nH]c2ccccc2c1C(=O)COC(=O)c1ccccc1O	15.2	3.8	65.1*	11.5	-11.9
COc1ccccc1C(CNC(=O)COc1cc(C)ccc1Cl)N1CCCC1 (stereo unspecified)	61.8*	-7.0	-18.7	1.6	-26.3
Cc1c(N2C(=O)/C(=C/C3CC=CCC3)SC2=S)c(=O)n(-c2ccccc2)n1C (stereo unspecified)	73.4*	-8.8	-7.4	-0.6	-24.0
Cc1ccc(NC(=O)COc2ccccc2)cc1S(=O)(=O)N1CCCCCC1	6.4	-2.4	37.0	3.9	-6.2
FC(F)(F)c1cc(Cl)c2nnc(-c3ccccn3)n2c1	5.3	-4.6	-23.1	2.2	1.8
O=C(CNC(=O)c1ccccn1)N/N=C/c1ccccc1	-5.1	-4.4	4.2	40.3*	4.2
O=C(OCC12CC3CC(CC(C3)C1)C2)c1ccc(NCc2cc(O)ccc2O)cc1	14.4	2.0	1.2	9.7	-6.6
Cc1cc2c(c(=O)o1)[C@@]1(C(=O)N(C)c3ccccc31)C1=C(CC(C)(C)OC1=O)O2	·	·	-12.0	0.9	·
CCOC(=O)C1CCN(CC(O)COc2ccc(S(=O)(=O)N3CCCC3)cc2[N+](=O)[O-])CC1 (stereo unspecified)	39.5*	-8.5	-25.3	2.7	-23.8
Cc1ccc(O)c(C2=NNC(c3ccc(Cl)cc3)C2)c1 (stereo unspecified)	45.4*	22.6*	-32.9	6.6	12.3
Cc1[nH]c2ccccc2c1C(C[N+](=O)[O-])c1cccc(O)c1 (stereo unspecified)	37.4*	-0.9	6.6	2.7	-13.4
COc1cc(O)c(C(CC(=O)N2CCOCC2)c2ccc3c(c2)OCO3)c(OC)c1 (stereo unspecified)	36.1*	-0.7	10.7	0.8	-19.9
Cc1ccc2c(cnn2C(=O)CCCC(=O)NCc2ccc(F)cc2)c1	-9.6	0.2	-8.9	-1.5	5.1
CC(C)NC(=O)Nc1nnc([C@H]2C[C@H](O)[C@@H](CO)O2)s1	-15.5	1.2	-3.5	1.3	3.5
CC(C)CC1Nc2ncnc(N3CCN(c4ccccn4)CC3)c2N(Cc2ccccc2)C1=O (stereo unspecified)	37.9*!	-12.2	1.6	23.3	-30.0
CCOc1cc(N(CC)CC)ccc1/C=C(/C#N)c1nc2ccccc2[nH]1	52.2*	36.0*	91.8*	48.3*	-18.9
OCCNc1nc(Nc2ccccc2)nc(Nc2ccccc2)n1	-41.5	-2.3	-12.6	13.1	4.6
